This is an account of results in publication PMC3141282 (Hypertension, 2011).

One assay deals with megalin. Conditions: scavenger receptor megalin; cited from earlier work.
Assay [1] relates to rabbit aortic smooth muscle cells. Particulars: cited from earlier work.
The test system of assay [2] is HEK 293T cells transfected with the empty vector (mock). The assay can be described thus: [3H]arachidonic acid. In kind it is cell-based, Human. Conditions: Ang-(1-7) during 15 min, 37 °C. A digest of the protocol: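 They were washed with DMEM containing 2% BSA, then exposed to test peptide at 37 °C for the stated times. Supernatant radioactivity was counted, and total cellular radioactivity came from cells solubilized in 1 mol/L NaOH. Fractional release (% of total) was expressed as percent of unstimulated control (100%), mean ± SEM.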

The subject of assay [3] is HEK 293T cells transfected with the empty vector. The assay can be described thus: [125I]Ang-. In kind it is binding, Human.
For assay [4], the system named is endothelial progenitor cells. Particulars: cells from sham or infarcted rodents; cited from earlier work.
Another assay deals with rat renal cortex. Conditions: cited from earlier work.

Regarding Angiotensin-(1-7) [Ang-(1-7)], the “binding and internalization by megalin” value in the assay on megalin is “binds and internalizes Ang-(1-7)”. For the same substance, the “Ang-(1-7) response in releasing AA from tissue lipids and stimulating 6-keto-prostaglandin F1α production” value in assay [1] is given as “decrease in Ang-(1-7) response”. Also, in assay [2], the “[3H]AA release, mock cells” value was “no changes in [^3H]AA release”. In assay [3] (0.5 nmol/L [125I]Ang-(1-7), 4°C, 60 min), the “Ang-(1-7) binding” value is on record as “undetectable”. Besides, the total binding in assay [3] (0.5 nmol/L [125I]Ang-(1-7), 4°C, 60 min, mean ± SEM) is reported as 480±68 cpm. Also, the nonspecific binding in assay [3] (in the presence of 10 μmol/L unlabeled Ang-(1-7), mean ± SEM) was 395±87 cpm. Also, the “Ang-(1-7)-induced proliferation of endothelial progenitor cells, responsiveness” value in assay [4] was “attenuation in responsiveness”. Also, in the assay on rat renal cortex, the “Ang-(1-7) response, phosphatidylcholine biosynthesis” value is “decrease in Ang-(1-7) response”.
